Experiments:
[1] = Inhibition of influenza A virus biotinylated GST-His-tagged H3N2 RNA polymerase PB2 cap-binding domain interaction with EDA-m7GpppA by AlphaScreen assay
[2] = Inhibition of influenza A virus His-tagged H3N2 RNA polymerase PB2 cap-binding domain interaction with EDA-m7GpppA by AlphaScreen assay
How it was run: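 His-tagged H3N2 PB2 cap-binding domain binding a biotinylated cap analogue (Biotin-EDA-m7GpppA), read by AlphaScreen with Ni(II)-chelate beads at 7.5 µg/ml each. Compound was 11-point 1:1 serially diluted from 200 µM. Incubation at room temperature in subdued light. IC50 reported.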

[3] = system: Influenza A virus; test: Antiviral activity against Influenza A virus (A/Aichi/2/68(H3N2)) VR-547 infected in MDCK cells assessed as reduction in virus-induced cytopathic effect at 50 uM after 48 hrs by CellTiter-Glo assay; format: functional, Influenza A virus (A/Aichi/2/1968(H3N2)); parameters: scale not given: the % may be the effect or the level left
[4] = system: Influenza A virus; test: Binding affinity to influenza A virus H5N1 RNA polymerase PB2 cap-binding domain at 10 uM by biacore-based SPR analysis
How it was run: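 Purified H5N1 PB2 cap-binding domain amine-coupled to a CM7 chip at 30 µg/ml in 10 mM phosphate pH 6.5 with 5 mM m7GTP, giving about 7000 RU. Compound injected at 10 µM final (0.5% DMSO) in Tris/EDTA/NaCl/P20/1 mM DTT running buffer at 10 µL/min. Sensorgrams were double-referenced and DMSO-corrected.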

[5] = Inhibition of influenza A virus RNA polymerase PB2 domain-mediated cap binding
[6] = Binding affinity to influenza A virus H5N1 RNA polymerase PB2 cap-binding domain by biacore-based SPR analysis
How it was run: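 H5N1 PB2-CBD was immobilised by amine coupling (30 µg/ml, with 5 mM m7GTP, pH 6.5; about 7000 RU). Analyte was run over 200 µM to 1 nM in Tris/EDTA/NaCl/P20/DTT buffer with 0.5% DMSO. Data were double-referenced and DMSO-corrected. KD came from a linear curve fit.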

Compound | IC50 [1] [µM] | IC50 [2] [µM] | Activity [3] [%] | RU [4] | IC50 [5] [µM] | Kd [6] [µM]
C[n+]1cn(CC(=O)c2ccc(O)c(C(=O)O)c2)c2nc(N)nc([O-])c21 | 2.2 | 0.6 | – | – | – | –
C=CC[n+]1cn(CC(=O)c2ccc(O)c(C(N)=O)c2)c2nc(N)nc([O-])c21 | ≥ 200 | 60 | 0 | – | – | –
C[n+]1cn(-c2cccc(C(=O)O)c2)c2nc(N)nc([O-])c21 | ≥ 200 | 44 | – | – | – | –
C[n+]1cn(CC(=O)c2ccc3ccccc3c2)c2nc(N)nc([O-])c21 | ≥ 200 | 7.6 | -3.2 | – | – | –
C[n+]1cn(-c2ccccc2)c2nc(N)nc([O-])c21 | ≥ 200 | 140 | – | – | – | –
NC(=O)c1cc(C(=O)Cn2cnc3c(=O)[nH]c(N)nc32)ccc1O | 141 | 49 | -0.5 | 20.4 | – | –
C[n+]1cn(CCCCC(=O)O)c2nc(NCCCCC(=O)O)nc([O-])c21 | ≥ 200 | 5.3 | -3.3 | 17.5 | – | –
Nc1nc2c(c(=O)[nH]1)[n+](Cc1ccccc1)cn2CCCCO | ≥ 200 | ≥ 200 | – | – | 45 | –
C[n+]1cn(CC(=O)N[C@H](Cc2ccccc2)C(=O)O)c2nc(N)nc([O-])c21 | ≥ 200 | 65 | – | – | – | –
C[n+]1cn(CCC(=O)O)c2nc(N)nc([O-])c21 | ≥ 200 | ≥ 200 | – | – | – | –
C[n+]1cn(CC(=O)NCC(=O)O)c2nc(N)nc([O-])c21 | ≥ 200 | ≥ 200 | – | – | – | –
C[n+]1cn(C(C(=O)c2ccccc2)c2ccccc2)c2nc(N)nc([O-])c21 (stereo not given) | ≥ 200 | 42 | – | – | – | –
C[n+]1cn(CC(=O)N[C@H](Cc2ccccc2)C(=O)O)c2nc(NCCCCC(=O)O)nc([O-])c21 | ≥ 200 | 53 | – | – | – | –
C[n+]1cn(CC(=O)O)c2nc(NCCCCC(=O)O)nc([O-])c21 | ≥ 200 | 95 | – | – | – | –
CC[n+]1cn(CC(=O)c2ccc(O)c(C(N)=O)c2)c2nc(N)nc([O-])c21 | ≥ 200 | 3.6 | 0.3 | – | – | –
C[n+]1cn(CCCC(=O)O)c2nc(NCCCC(=O)O)nc([O-])c21 | ≥ 200 | 141 | – | – | – | –
C[n+]1cn(CC(=O)N[C@@H](Cc2ccc(O)cc2)C(=O)O)c2nc(N)nc([O-])c21 | ≥ 200 | 80 | – | – | – | –
C[n+]1cn(CC(=O)N[C@@H](Cc2ccccc2)C(=O)O)c2nc(N)nc([O-])c21 | ≥ 200 | 88 | – | – | – | –
Nc1nc2c(ncn2CC(=O)c2ccc(O)c(C(=O)O)c2)c(=O)[nH]1 | 4.8 | 5.6 | 1.1 | 22.6 | – | –

Compound | IC50 [1] [µM] | IC50 [2] [µM] | Activity [3] [%] | RU [4] | IC50 [5] [µM] | Kd [6] [µM]
CC(C(=O)c1ccccc1)n1c[n+](C)c2c([O-])nc(N)nc21 (stereo not given) | ≥ 200 | 65 | – | – | – | –
C[n+]1cn(CCCC(=O)O)c2nc(N)nc([O-])c21 | ≥ 200 | ≥ 200 | – | – | – | –
C[n+]1cn(CC(=O)N[C@@H](CCC(=O)O)C(=O)O)c2nc(N)nc([O-])c21 | ≥ 200 | 45 | -1.8 | 13.8 | – | –
C[n+]1cn(CC(=O)N[C@@H](CC(=O)O)C(=O)O)c2nc(N)nc([O-])c21 | 124 | 33 | – | – | – | –
C[n+]1cn(CC(=O)N[C@H](CC(=O)O)C(=O)O)c2nc(N)nc([O-])c21 | ≥ 200 | 91 | – | – | – | –
C[n+]1cn(CC(=O)c2ccccc2)c2nc(N)nc([O-])c21 | ≥ 200 | 13.7 | -2.3 | – | – | –
C[n+]1cn(CC(=O)O)c2nc(N)nc([O-])c21 | ≥ 200 | ≥ 200 | – | – | – | –
CC(=O)Nc1nc([O-])c2c(n1)n(CC(=O)O)c[n+]2C | ≥ 200 | ≥ 200 | – | – | – | –
C[n+]1cn(CC(=O)c2ccc3c(c2)NC(=O)CO3)c2nc(N)nc([O-])c21 | ≥ 200 | 23 | – | – | – | –
CC(=O)Nc1nc([O-])c2c(n1)n(CC(=O)c1ccc(O)c(C(N)=O)c1)c[n+]2C | ≥ 200 | 129 | – | – | – | –
C[n+]1cn(CC(=O)Nc2cc(C(=O)O)cc(C(=O)O)c2)c2nc(N)nc([O-])c21 | ≥ 200 | ≥ 200 | – | – | – | –
C[n+]1cn(CCCCC(=O)O)c2nc(N)nc([O-])c21 | ≥ 200 | ≥ 200 | – | – | – | –
C[n+]1cn(CC(=O)c2ccc(O)c(C(N)=O)c2)c2nc(N)nc([O-])c21 | ≥ 200 | 7.5 | -0.2 | 85.8 | – | 13
C[n+]1cn(CC(=O)O)c2nc(NCC(=O)O)nc([O-])c21 | ≥ 200 | 44 | – | – | – | –
C[n+]1cn(CCCCCC(=O)O)c2nc(N)nc([O-])c21 | ≥ 200 | ≥ 200 | – | – | – | –
NC(=O)c1cc(C(=O)Cn2c[n+](Cc3ccccc3)c3c([O-])nc(N)nc32)ccc1O | ≥ 200 | 195 | – | – | – | –
C[n+]1cn(-c2ccc(C(=O)O)cc2)c2nc(N)nc([O-])c21 | ≥ 200 | 181 | – | – | – | –
COc1ccc(-n2c[n+](C)c3c([O-])nc(N)nc32)cc1OC | ≥ 200 | 50 | – | – | – | –

— ChEMBL document CHEMBL3085686, “New 7-methylguanine derivatives targeting the influenza polymerase PB2 cap-binding domain” (J Med Chem, 2013)
